Assay outcomes deposited in PubChem by The Scripps Research Institute Molecular Screening Center.
Rows were chosen to be rich in hits. Some 3.9% of all compounds tested hit in one or more screens of this group.
OX1R antag-1: blocks the human orexin 1 receptor | O43613 | CHO/OX1R cells, Fluo-8 calcium fluorescence, orexin A | inhibition, % at 5 µM | 330,000 compounds, 0.43% hits;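 active = inhibition above its plate's threshold, mean inhibition of all tested compounds on the plate plus 3 SD, cut at about 37% in these data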
Target sequence (O43613 whole entry, looked up): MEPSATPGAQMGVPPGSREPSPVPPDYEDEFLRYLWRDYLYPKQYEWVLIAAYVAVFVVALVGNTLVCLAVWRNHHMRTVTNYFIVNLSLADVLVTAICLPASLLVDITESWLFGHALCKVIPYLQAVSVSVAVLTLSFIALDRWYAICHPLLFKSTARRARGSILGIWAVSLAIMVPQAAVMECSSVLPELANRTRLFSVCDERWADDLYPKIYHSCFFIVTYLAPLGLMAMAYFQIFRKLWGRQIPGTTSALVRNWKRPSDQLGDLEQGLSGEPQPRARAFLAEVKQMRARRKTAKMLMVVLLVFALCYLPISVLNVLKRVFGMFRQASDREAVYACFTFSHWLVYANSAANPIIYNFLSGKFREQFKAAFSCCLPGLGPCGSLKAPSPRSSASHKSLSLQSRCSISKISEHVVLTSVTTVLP
TAAR1 agonist: agonists of human TAAR1. Q96RJ0. CHO RD-HGA16 TAAR1, Fluo-8 calcium fluorescence; vehicle wells 0%, saturating PEA agonist 100%. activation, % at 3 µM. 360,000 compounds, 0.99% hits;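 active = activation above the mean activation of all test compounds in the run plus 3 SD, cut at about 38% in these data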
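System: CHO-derived RD-HGA16 cells with stable Gα16 and human TAAR1. Times: 17-24 h plating, Fluo-8 75 min 37 °C, 30 min RT. Measured by: calcium-sensitive Fluo-8 signal, excitation 470-495, emission 515-575 nm. Read-out basis: % activation relative to PEA EC100 response. Control set: DMSO and PEA EC100. Repeats: no replicates (n 1).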
TAAR1 antag: antagonists of human TAAR1. CHO RD-HGA16 TAAR1, Fluo-8 calcium fluorescence, antagonist. Q96RJ0. 360,000 compounds, 1.5% hits. inhibition, % at 3 µM;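 active = inhibition above a per-plate cutoff, the mean inhibition of test compounds on that plate plus 3 SD, cut at about 49% in these data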
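Test system: CHO RD-HGA16 cells bearing hTAAR1 | Reagent: β-PEA, EC80 | Compound dosing: 3 µM, single point | Schedule: Dye loading 75 min at 37 °C, then 30 min room temperature | Signal: Calcium fluorescence with Fluo-8 | Evaluation: Percent inhibition of PEA-evoked calcium signal, max/basal emission ratio | Control set: DMSO-only wells and EC80 β-PEA-stimulated wells | Repeats: Singlicate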
CHO parental Ca: signal in parental CHO cells, OX1R antagonist counter-screen; 330,000 compounds, 0.63% hits; AID 463079; parental CHO-K1, ATP-induced calcium, Fluo-8 fluorescence; inhibition, % at 5.6 µM;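 active = inhibition above that plate's mean sample inhibition plus 3 SD, cut at about 26% in these data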
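Assay system: untransfected parental CHO cell line. Also added: ATP agonist challenge. Dosing: one dose, 5.6 µM nominal. Measured by: Fluo-8 fluorescence. Read-out: % inhibition. Benchmarks: ATP wells versus no-ATP DMSO wells. Repeats: no replicates.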
OX1R antag-2: antagonists of human orexin 1 receptor (OX1R). O43613. OX1R-expressing cells, FRET antagonist read-out. inhibition, % at 6.6 µM. 330,000 compounds, 1.8% hits; in the data active = inhibition mostly above about 38%, no sharp cut-off; inactive = mostly below about 40%
OX1R HTRF conf: OX1R (human) antagonism, HTRF confirmed; OX1R-expressing cells, HTRF antagonist assay; AID 492964; inhibition, % at 6.6 µM; shares compounds with OX1R antag-2; 1,800 compounds, 49% hits; in the data active = inhibition above about 55%;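 also: CHO cells expressing OX1R stimulated with orexin A at about EC80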
CHO-K1 HTRF: counter-screen: parental CHO-K1 HTRF response; AID 493232; shares compounds with OX1R antag-2; 1,800 compounds, 48% hits; inhibition, % at 6.6 µM; parental CHO-K1 cells, HTRF counterscreen; in the data active = inhibition above about 17%
Large screens that a line does not name were inactive (follow-up assays come after a bar, where shown).

CCOc1cc(NCCN2CCOCC2)c([N+](=O)[O-])cc1OCC	OX1R antag-2 91 | OX1R HTRF conf inactive | CHO-K1 HTRF 49
CCCCCCCCN1C(=O)[C@@H](CC(=O)N2CCN(C(=O)C3CC3)CC2)C[C@@]2(C(=O)OC)C1=C[C@H](C(C)(C)C)O[C@@H]2C	none (no result: OX1R antag-1, CHO parental Ca, OX1R antag-2)
COc1ccc(C(=O)COC(=O)/C=C/c2ccc(S(=O)(=O)Nc3cccc(S(N)(=O)=O)c3)cc2)cc1	none
O=C1c2ccccc2C(c2nnnn2Cc2ccccc2)N1Cc1ccc(F)cc1 (stereo unspecified)	none (no result: OX1R antag-1, CHO parental Ca, OX1R antag-2)
O=C(CCS(=O)(=O)c1cccc2nonc12)NCCc1ccccc1	OX1R antag-2 87 | OX1R HTRF conf inactive | CHO-K1 HTRF 36
CCOCCCn1c(=N)c(C(N)=S)cc2c(=O)n3cccc(C)c3nc21	OX1R antag-2 87 | OX1R HTRF conf inactive | CHO-K1 HTRF 42
COc1ccccc1NC1=C(N2CCCCC2)C(=O)c2ccccc2C1=O	OX1R antag-2 79 (no result: TAAR1 agonist, TAAR1 antag) | OX1R HTRF conf inactive | CHO-K1 HTRF 31
CN(CC(=O)Nc1ccccc1Br)C(=O)c1ccccc1-c1nc2ccccc2s1	OX1R antag-2 83.9 | OX1R HTRF conf 71.0 | CHO-K1 HTRF inactive
CCN=C1SC(C(=O)Nc2cc(Cl)cc(Cl)c2)CC(=O)N1CC (stereo unspecified)	none
O=C(N/N=C/c1cc(Cl)cc([N+](=O)[O-])c1O)C1CC1	none
CC[C@H](NC(=O)[C@@H](Cc1ccccc1)NC(=O)[C@H]1O[C@@H](n2cnc3c(=O)[nH]c(N)nc32)[C@H](O)[C@@H]1O)c1ccccc1	none (no result: OX1R antag-1, CHO parental Ca, OX1R antag-2)
CCN1CCN(c2ccc([N+](=O)[O-])cc2S(=O)(=O)N2CCOCC2)CC1	OX1R antag-2 145 | OX1R HTRF conf inactive | CHO-K1 HTRF 44
CCc1ccccc1Oc1nc(NCCOC)nc2cc(-c3ccccc3)sc12	none (no result: OX1R antag-1, CHO parental Ca, OX1R antag-2)
COc1ccc(C2C(Oc3ccccc3C)C(=O)N2Cc2ccc(F)cc2)cc1OC (stereo unspecified)	none
CCCCNC(=O)c1nc(-c2ccccc2)oc1-c1ccc(Cl)cc1	none (no result: OX1R antag-1, CHO parental Ca, OX1R antag-2)
CC(=O)Nc1ccc(NC(=O)c2csc([C@@H]3C[C@H](O)[C@@H](CO)O3)n2)cc1	none (no result: OX1R antag-1, CHO parental Ca, OX1R antag-2)
Cc1ccc(S(=O)(=O)N2CCN(C(=O)COC(=O)/C=C/c3ccc(OC(F)F)cc3)CC2)cc1	none (no result: OX1R antag-1, CHO parental Ca, OX1R antag-2)
O=C(O)c1ccc(Nc2cc(Cl)c3nonc3c2[N+](=O)[O-])cc1	OX1R antag-2 96 | OX1R HTRF conf 62 | CHO-K1 HTRF 98
CC(C)Cn1c(N)c(C(=O)COC(=O)CCNS(=O)(=O)c2ccccc2)c(=O)n(C)c1=O	TAAR1 antag 51, OX1R antag-2 99 | OX1R HTRF conf inactive | CHO-K1 HTRF inactive
O=C(O)C1C2C=CC(C2)C1C(=O)NCCCN1CCOCC1 (stereo unspecified)	none
CC(=O)N1CCN(c2ccc(C(N)=O)cc2[N+](=O)[O-])CC1	OX1R antag-2 81 | OX1R HTRF conf inactive | CHO-K1 HTRF 30
Cc1ccccc1NC(=O)Nc1nc(C(N)C2CCCCC2)cs1 (stereo unspecified)	none (no result: OX1R antag-1, CHO parental Ca, OX1R antag-2)
C/C(=N/NC(=O)CN1CCN(Cc2ccccc2)CC1)c1ccc([N+](=O)[O-])cc1	OX1R antag-2 76.9 | OX1R HTRF conf inactive | CHO-K1 HTRF 28.5
O=C1CSC(=S)N1/N=C/c1ccc(O)c(O)c1O	OX1R antag-2 84.3 (no result: TAAR1 agonist, TAAR1 antag) | OX1R HTRF conf inactive | CHO-K1 HTRF inactive
COc1ccccc1OCCCOc1cccc(/C=C2\SC(=O)NC2=O)c1	OX1R antag-2 78 | OX1R HTRF conf inactive | CHO-K1 HTRF 22
O=C(CCC(=O)Nc1ccc(F)cc1)N/N=C/c1ccccc1	none
Cc1c(=O)n(OCc2ccccc2)c2ccccc2[n+]1[O-]	OX1R antag-2 103.3 | OX1R HTRF conf inactive | CHO-K1 HTRF 24.9
